Measured values pooled from the literature.
Compare with care: the assays were run in different laboratories.
Target: Protein kinase C iota type (PRKCI, Homo sapiens, UniProt P41743)
One construct used (P41743 1-596): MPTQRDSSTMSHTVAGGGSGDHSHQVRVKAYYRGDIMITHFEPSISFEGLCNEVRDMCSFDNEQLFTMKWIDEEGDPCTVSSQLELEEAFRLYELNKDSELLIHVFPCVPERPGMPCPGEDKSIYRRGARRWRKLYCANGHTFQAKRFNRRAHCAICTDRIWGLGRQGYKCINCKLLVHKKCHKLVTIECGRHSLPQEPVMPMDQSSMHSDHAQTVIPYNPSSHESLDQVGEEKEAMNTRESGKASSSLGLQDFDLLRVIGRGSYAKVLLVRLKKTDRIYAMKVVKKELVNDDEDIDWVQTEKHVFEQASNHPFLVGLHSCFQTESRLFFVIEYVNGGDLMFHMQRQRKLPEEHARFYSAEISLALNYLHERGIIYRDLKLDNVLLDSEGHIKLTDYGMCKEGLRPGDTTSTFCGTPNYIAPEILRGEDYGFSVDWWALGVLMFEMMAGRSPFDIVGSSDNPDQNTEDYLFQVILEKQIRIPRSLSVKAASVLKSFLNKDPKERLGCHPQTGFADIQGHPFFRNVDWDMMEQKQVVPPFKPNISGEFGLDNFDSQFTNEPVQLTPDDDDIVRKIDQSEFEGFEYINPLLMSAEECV

SMILES	effect on	technique	tested at	remaining binding
C[C@@H](c1ccc(-n2cnc3c(N)ncnc32)cc1)N1CCc2nn(C)c(Cc3ccccc3)c2C1=O	binding	competition with immobilised ligand	0.1 µM	82%
CN(C)c1nccc(-c2cnn3ncccc23)n1	binding	–	1 µM	81%
O=C(c1ccc(Nc2nccc(-c3cc4ccccc4s3)n2)cc1)N1CCC(N2CCCC2)CC1	binding	competition with immobilised ligand	1 µM	54%
C[C@@H]1CCN(c2nccc(-c3cnn4ncccc34)n2)C1	binding	–	1 µM	64%
NS(=O)(=O)c1cc(NC(=O)C2(c3ccccc3Cl)CC2)ccc1Oc1cccc(Cl)c1	cell-free assay	competition with immobilised ligand	1 µM	98%
Cc1cnc(Nc2ccc(C(=O)N3CCC(N4CCCC4)CC3)cc2)nc1-c1cc2ccccc2s1	binding	competition with immobilised ligand	1 µM	83%
N#Cc1ccc(Nc2ccc3[nH]c(=O)[nH]c3c2)c(Cl)c1	cell-free assay	competition with immobilised ligand	1 µM	86%
c1cncc(-c2cccc(Nc3nccc(NC4CCCCC4)n3)c2)c1	binding	competition with immobilised ligand	10 µM	78%
COc1cnc(Nc2cccc(S(N)(=O)=O)c2)nc1N1CCN(c2ccccc2)C(=O)C1	binding	competition with immobilised ligand	1 µM	96%
O=C(Nc1c[nH]nc1C(=O)NC1CCNCC1)c1cc(F)cc(F)c1	binding	competition with immobilised ligand	1 µM	84%
O=C1NC(c2ccccn2)Sc2ccccc21 (stereo not drawn)	cell-free assay	competition with immobilised ligand	1 µM	72%
COc1ccnn2ncc(-c3ccnc(N(C)C)n3)c12	binding	–	1 µM	74%
COc1ncc2cc3ccccc3nc2c1C#N	cell-free assay	competition with immobilised ligand	5 µM	100%
Cc1cnn2ncc(-c3ccnc(N(C)C)n3)c2c1	binding	–	1 µM	81%
O=C(NCCCN1CCOCC1)c1ccc(Nc2nccc(-c3cc4ccccc4s3)n2)cc1	binding	competition with immobilised ligand	1 µM	87%
C[C@@H]1CN(c2cc(-c3n[nH]c4ccc(OC5(C)CC5)cc34)ncn2)C[C@H](C)O1	cell-free assay	competition with immobilised ligand	0.1 µM	80%
COc1cnc(Nc2cccc(S(N)(=O)=O)c2)nc1N1CCN(c2ccccc2)CC1	binding	competition with immobilised ligand	1 µM	95%
CN(C)c1ncnc(-c2ccc3nc(Nc4cc(CN5CCN(C(=O)CC(F)(F)F)CC5)ccn4)[nH]c3c2)c1Cl	cell-free assay	competition with immobilised ligand	1 µM	79%
CC1CCCN1c1nccc(-c2cnn3ncccc23)n1 (stereo not drawn)	binding	–	1 µM	100%
O=C(O)[C@H]1[C@H](Cn2nnc3ccccc3c2=O)CC[C@@H]1C(=O)c1ccc(OCCC2CCOCC2)cc1	cell-free assay	competition with immobilised ligand	1 µM	66%
N[C@H]1CCN(c2nccc(-c3cnn4ncccc34)n2)C1	binding	–	1 µM	37%
